Consider 35 compounds from ChEMBL document CHEMBL1152134, “Synthetic chalcones as efficient inhibitors of Mycobacterium tuberculosis protein tyrosine phosphatase PtpA” (Bioorg Med Chem Lett, 2008).

The target in one test is T1, Low molecular weight protein-tyrosine phosphatase A (Mycobacterium tuberculosis) (UniProt P9WIA1).
T1 sequence (whole entry): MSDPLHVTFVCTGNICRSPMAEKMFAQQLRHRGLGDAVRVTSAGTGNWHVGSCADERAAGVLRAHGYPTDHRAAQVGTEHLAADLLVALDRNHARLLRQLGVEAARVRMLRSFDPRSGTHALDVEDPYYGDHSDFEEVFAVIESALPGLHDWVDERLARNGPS
Briefly: Inhibition of Mycobacterium tuberculosis recombinant protein tyrosine phosphatase assessed as enzyme activity at 25 uM. The arrangement: scale not given: the % may be the effect or the level left. The method in brief: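 His-tagged recombinant M. tuberculosis PtpA expressed from pET28a. Compound diluted in 25 mM bis-Tris–HCl pH 8.0, 20 mM imidazole pH 7.0, 40 mM DTT and 40 mM pNPP substrate; enzyme added to start. Incubated 20 min at 37 °C, absorbance at 410 nm read every 2 min. Controls: no enzyme; enzyme with DMSO. Percent activity averaged from two experiments in triplicate.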
For `COc1cc(OC)c(C(=O)/C=C/c2ccc3ccccc3c2)c(OC)c1`, the Activity stood at 104%. The same measure, in the same setting: as for `COc1cc(O)c(C(=O)/C=C/c2cccc3ccccc23)c(OC)c1`, the figure is 84.4%; as for `COc1ccc(C(=O)/C=C/c2cccc3ccccc23)cc1`, 82.4%; as for `COc1ccc(C(=O)/C=C/c2ccc3c(c2)OCO3)cc1OC`, 99%. Turning to `COc1cc(OC)c(C(=O)/C=C/c2cccc([N+](=O)[O-])c2)c(OC)c1`, the Activity was determined as 100%. The same measure, in the same setting: the same measure for `O=C(/C=C/c1ccc2ccccc2c1)c1cccc([N+](=O)[O-])c1`: 84%; for `O=C(/C=C/c1ccc2ccccc2c1)c1ccc([N+](=O)[O-])cc1`: 89%; for `COc1ccc(C(=O)/C=C/c2ccc3c(c2)OCO3)cc1`: 94%. The same measure, in the same setting: the same measure for `COC1C=C(C(=O)/C=C/c2ccc3ccccc3c2)C=CC1O` (centres undefined): 61%; for `O=C(/C=C/c1cccc2ccccc12)c1ccccc1O`: 24%; for `COc1ccc(OC)c(C(=O)/C=C/c2ccc3c(c2)OCO3)c1`: 91.3%. On the same count and under the same terms, as for `O=C(/C=C/c1ccc2ccccc2c1)c1ccc(Br)cc1`, the figure is 89.2%; as for `O=C(/C=C/c1cccc2ccccc12)c1cccc([N+](=O)[O-])c1`, 88%; as for `COc1ccc(C(=O)/C=C/c2cccc3ccccc23)c(OC)c1`, 80%. With `COc1cc(O)c(C(=O)/C=C/c2cccc(Cl)c2)c(OC)c1`, the Activity is 87%.

For `O=C(/C=C/c1cccc2ccccc12)c1ccc(Br)cc1`, the Activity was 75%. On the same count and under the same terms, the same measure for `O=C(/C=C/c1cccc2ccccc12)c1ccccc1`: 62.7%; for `COc1cc(C(=O)/C=C/c2ccc3c(c2)OCO3)cc(OC)c1OC`: 82.4%; for `COc1cc(C(=O)/C=C/c2ccc3c(c2)OCO3)ccc1O`: 80%. In the case of `COc1cc(OC)c(C(=O)/C=C/c2ccc(Cl)c(Cl)c2)c(OC)c1`, the Activity stood at 99%. The same measure, in the same setting: the same measure for `O=C(/C=C/c1ccc2c(c1)OCO2)c1ccc([N+](=O)[O-])cc1`: 80.5%; for `O=C(/C=C/c1ccc2c(c1)OCO2)c1ccccc1`: 103%; for `O=C(/C=C/c1ccc2ccccc2c1)c1ccccc1O`: 74.6%. The same measure, in the same setting: the same measure for `COc1ccc(C(=O)/C=C/c2ccc3ccccc3c2)cc1OC`: 31.5%; for `COc1cc(C(=O)/C=C/c2cccc3ccccc23)cc(OC)c1OC`: 102%. Same read-out and setting: as for `O=C(/C=C/c1cccc2ccccc12)c1cccc(O)c1`, the figure is 79.5%; as for `O=C(/C=C/c1ccc2c(c1)OCO2)c1cccc([N+](=O)[O-])c1`, 74%; as for `O=C(/C=C/c1ccc2c(c1)OCO2)c1ccccc1O`, 103%. For the compound `COc1cc(OC)c(C(=O)/C=C/c2cccc(Cl)c2)c(OC)c1`, the Activity stood at 98%. Same read-out and setting: as for `O=C(/C=C/c1ccc2c(c1)OCO2)c1ccc(Br)cc1`, the figure is 86%; as for `COc1cc(C(=O)/C=C/c2ccc3ccccc3c2)cc(OC)c1OC`, 109%. Same read-out and setting: the same measure for `O=C(/C=C/c1cccc2ccccc12)c1ccc([N+](=O)[O-])cc1`: 82%; for `COc1ccc(OC)c(C(=O)/C=C/c2ccc3ccccc3c2)c1`: 42.5%; for `COc1cc(O)c(C(=O)/C=C/c2cccc([N+](=O)[O-])c2)c(OC)c1`: 92%. With `COc1ccc(OC)c(C(=O)/C=C/c2cccc3ccccc23)c1`, the Activity is 54%.

A further test has as its target T2, Low molecular weight protein-tyrosine phosphatase A (Mycobacterium tuberculosis, UniProt P9WIA1).
T2 sequence (P9WIA1 whole entry): T1 sequence (whole entry)
Briefly: Inhibition of Mycobacterium tuberculosis recombinant protein tyrosine phosphatase.
Usually IC50 stands for the concentration that inhibits the measured activity by half. With `O=C(/C=C/c1cccc2ccccc12)c1ccccc1O`, the IC50 was 50.7 µM.

`COc1ccc(C(=O)/C=C/c2ccc3ccccc3c2)cc1OC`: the IC50 is 23.1 µM. Same read-out and setting: the same measure for `COc1ccc(OC)c(C(=O)/C=C/c2ccc3ccccc3c2)c1`: 8.4 µM. On the same count and under the same terms, the same measure for `COc1ccc(OC)c(C(=O)/C=C/c2cccc3ccccc23)c1`: 39.5 µM.
